≈ marks a conversion by molar mass, not a printed value.
Columns and labels:
[1] = Intrinsic clearance in human hepatocytes measured per 10^6 cells; type: ADME, cell-based, Hepatocyte; conditions: read-out: CLH
Outline: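 Intrinsic clearance was measured in human hepatocytes and is expressed in µL/min/10^6 cells.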

[2] = Buffer/octanol partition coefficient, log D of the compound at pH 7.4 by shake flask method; type: physicochemical
Outline: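 LogD at pH 7.4 was measured by shake-flask with a buffer/octanol volume ratio of 100:1.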

[3] = Solubility of the compound in phosphate buffer at pH 7.4; type: physicochemical
Outline: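 Solubility was measured from solid material in phosphate buffer at pH 7.4.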

[4] = target: T1, Phosphatidylinositol 4,5-bisphosphate 3-kinase catalytic subunit beta isoform (Homo sapiens, UniProt P42338); assay: Inhibition of PI3Kbeta in human MAD-MB-468 cells assessed as inhibition of Ser473 Akt phosphorylation by cellular potency assay
[5] = Apparent permeability from apical (pH 6.5) to […] of human Caco2 cells; type: ADME, cell-based; conditions: Caco-2, pH 6.5
[6] = target: T2, Phosphatidylinositol 4,5-bisphosphate 3-kinase catalytic subunit delta isoform (Homo sapiens, UniProt O00329); assay: Inhibition of human recombinant PI3Kdelta assessed as depletion of ATP substrate by Ultra Glo luciferase assay
T2 sequence (O00329 whole entry): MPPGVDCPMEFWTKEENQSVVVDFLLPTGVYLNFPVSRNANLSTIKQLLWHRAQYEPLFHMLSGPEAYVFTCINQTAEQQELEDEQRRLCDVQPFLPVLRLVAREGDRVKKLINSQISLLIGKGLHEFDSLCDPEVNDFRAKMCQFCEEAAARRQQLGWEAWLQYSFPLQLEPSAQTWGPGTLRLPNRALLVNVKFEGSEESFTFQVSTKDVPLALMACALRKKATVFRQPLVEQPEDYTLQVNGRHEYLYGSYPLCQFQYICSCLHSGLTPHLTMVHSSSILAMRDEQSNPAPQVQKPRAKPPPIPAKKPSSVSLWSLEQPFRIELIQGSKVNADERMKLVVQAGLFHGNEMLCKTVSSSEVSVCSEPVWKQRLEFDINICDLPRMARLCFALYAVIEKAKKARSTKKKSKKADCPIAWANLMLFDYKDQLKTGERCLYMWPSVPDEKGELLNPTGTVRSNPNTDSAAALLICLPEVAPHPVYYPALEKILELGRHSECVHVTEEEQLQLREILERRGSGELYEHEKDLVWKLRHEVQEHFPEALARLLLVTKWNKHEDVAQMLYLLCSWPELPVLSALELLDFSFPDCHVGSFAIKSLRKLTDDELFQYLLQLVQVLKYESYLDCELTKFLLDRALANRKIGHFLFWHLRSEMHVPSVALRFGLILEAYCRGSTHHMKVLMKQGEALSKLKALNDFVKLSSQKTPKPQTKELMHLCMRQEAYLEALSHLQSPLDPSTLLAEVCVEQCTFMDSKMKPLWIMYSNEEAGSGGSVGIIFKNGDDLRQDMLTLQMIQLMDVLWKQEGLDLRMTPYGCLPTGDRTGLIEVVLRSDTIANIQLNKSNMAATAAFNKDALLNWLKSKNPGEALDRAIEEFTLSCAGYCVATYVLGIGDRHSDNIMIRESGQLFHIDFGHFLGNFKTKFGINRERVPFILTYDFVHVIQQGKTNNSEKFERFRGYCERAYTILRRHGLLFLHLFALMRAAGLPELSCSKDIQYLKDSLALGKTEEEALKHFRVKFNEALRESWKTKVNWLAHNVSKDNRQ
Outline: (§1)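 Enzyme IC50s are reported as the geometric mean of 3 or more values.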

[7] = target: T3, Phosphatidylinositol 4,5-bisphosphate 3-kinase catalytic subunit alpha isoform (Homo sapiens, UniProt P42336); assay: Inhibition of human recombinant PI3Kalpha assessed as depletion of ATP substrate by Ultra Glo luciferase assay; outline: as §1
[8] = target: Phosphatidylinositol 4,5-bisphosphate 3-kinase catalytic subunit gamma isoform (Homo sapiens, UniProt P48736); assay: Inhibition of human recombinant PI3Kgamma assessed as depletion of ATP substrate by Ultra Glo luciferase assay; outline: as §1
[9] = target: T1, Phosphatidylinositol 4,5-bisphosphate 3-kinase catalytic subunit beta isoform; assay: Inhibition of human recombinant PI3Kbeta assessed as depletion of ATP substrate by Ultra Glo luciferase assay; outline: as §1
[10] = target: T3, Phosphatidylinositol 4,5-bisphosphate 3-kinase catalytic subunit alpha isoform; assay: Inhibition of PI3Kalpha in human BT474 cells assessed as inhibition of […] Akt phosphorylation after 2 hrs by fluorescence assay; type: cell-based, BT-474
Outline: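 BT474 cells were seeded in DMEM with 10% FCS and 1% glutamine and left to adhere overnight, then treated with compound in DMSO for 2 h at 37 °C and 5% CO2. Cells were lysed with a phosphatase/protease-inhibitor buffer. Lysate was captured on anti-total-Akt plates, probed with anti-phospho-Akt Thr308 and an HRP secondary, and read by fluorescence (ex 325/em 420 nm). Values are the geometric mean of ≥2 determinations.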

[11] = Ratio of total plasma concentration in PTEN-null human PC3 cells xenografted in SCID mouse at 50 mg/kg, po single dose at 0.5 hrs to IC50 for PI3Kbeta in human […] cells; set-up: species or system PC-3
Outline: (§2)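 SCID mice bearing PTEN-null PC3 prostate tumour xenografts got a single oral dose given as a suspension. Total plasma concentration was measured at the sampled time points (0.5, 4 or 8 h). The value is the […] cover over the PI3Kβ cellular IC50, which comes from inhibition of Ser473 Akt phosphorylation in PTEN-null MDA-MB-468 breast adenocarcinoma cells.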

[12] = Fraction unbound in mouse plasma; type: ADME, cell-free
Outline: (§3)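 Protein binding was measured in nude mouse plasma and in human plasma and is expressed as fraction unbound (%).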

[13] = Total plasma concentration in SCID mouse xenografted with PTEN-null human PC3 cells at 50 mg/kg, po measured after 4 hrs; type: ADME, organism-based, PC-3; set-up: dose 50 mg/kg, route oral
Outline: (§4)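 Total plasma concentration was measured in SCID mice carrying PC3 xenografts after a single oral dose given as a suspension (50, 100 or 200 mg/kg). Samples were taken at 0.5 to 8 h.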

[14] = Bioavailability in mouse plasma at 5 umol/kg, iv and 30 umol/kg, po; type: ADME, organism-based
Outline: (§5)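 […] mice were dosed at 5 µmol/kg i.v. and 30 µmol/kg p.o. Clearance is given in mL/min/kg and oral bioavailability in %.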

[15] = Fraction unbound in human plasma; type: ADME, cell-free; outline: as §3
Homo sapiens [16] = organism: Homo sapiens; assay: Ratio of IC50 for PI3Kalpha human BT474 cells to IC50 PI3Kbeta in human […] cells
[17] = Ratio of total plasma concentration in PTEN-null human PC3 cells xenografted in SCID mouse at 50 mg/kg, po single dose at 4 hrs to IC50 for PI3Kbeta in human […] cells; set-up: species or system PC-3; outline: as §2
Mus musculus [18] = assay: Inhibition of Akt phosphorylation in SCID mouse xenografted with PTEN-null human PC3 cells at 50 mg/kg, po measured after 30 mins; type: functional; conditions: PC-3, 0.5 h
Outline: (§6)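 SCID mice carrying PTEN-null PC3 prostate xenografts received a single oral dose as a suspension (50, 100 or 200 mg/kg).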

Mus musculus [19] = assay: Inhibition of Akt phosphorylation in SCID mouse xenografted with PTEN-null human PC3 cells at 50 mg/kg, po measured after 4 hrs; type: functional; conditions: PC-3, 4 h; outline: as §6
[20] = Clearance in mouse plasma at 5 umol/kg, iv and 30 umol/kg, po; type: ADME, organism-based; outline: as §5
[21] = Total plasma concentration in SCID mouse xenografted with PTEN-null human PC3 cells at 50 mg/kg, po measured after 30 mins; type: ADME, organism-based, PC-3; set-up: dose 50 mg/kg, route oral; outline: as §4
Homo sapiens [22] = organism: Homo sapiens; assay: Ratio of IC50 for human recombinant PI3Kgamma to IC50 human recombinant PI3Kbeta
Outline: (§7)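 Ratio is taken from enzyme IC50 values, each the geometric mean of 3 or more determinations. In the PI3Kβ enzyme assay, functional enzyme concentration was measured experimentally. The tight-binding limit, half that concentration, is 10 nM, so β IC50 values near that floor set a cap on the ratio.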

Homo sapiens [23] = organism: Homo sapiens; assay: Ratio of IC50 for human recombinant PI3Kalpha to IC50 human recombinant PI3Kbeta; outline: as §7

T3 sequence (P42336 whole entry, canonical isoform): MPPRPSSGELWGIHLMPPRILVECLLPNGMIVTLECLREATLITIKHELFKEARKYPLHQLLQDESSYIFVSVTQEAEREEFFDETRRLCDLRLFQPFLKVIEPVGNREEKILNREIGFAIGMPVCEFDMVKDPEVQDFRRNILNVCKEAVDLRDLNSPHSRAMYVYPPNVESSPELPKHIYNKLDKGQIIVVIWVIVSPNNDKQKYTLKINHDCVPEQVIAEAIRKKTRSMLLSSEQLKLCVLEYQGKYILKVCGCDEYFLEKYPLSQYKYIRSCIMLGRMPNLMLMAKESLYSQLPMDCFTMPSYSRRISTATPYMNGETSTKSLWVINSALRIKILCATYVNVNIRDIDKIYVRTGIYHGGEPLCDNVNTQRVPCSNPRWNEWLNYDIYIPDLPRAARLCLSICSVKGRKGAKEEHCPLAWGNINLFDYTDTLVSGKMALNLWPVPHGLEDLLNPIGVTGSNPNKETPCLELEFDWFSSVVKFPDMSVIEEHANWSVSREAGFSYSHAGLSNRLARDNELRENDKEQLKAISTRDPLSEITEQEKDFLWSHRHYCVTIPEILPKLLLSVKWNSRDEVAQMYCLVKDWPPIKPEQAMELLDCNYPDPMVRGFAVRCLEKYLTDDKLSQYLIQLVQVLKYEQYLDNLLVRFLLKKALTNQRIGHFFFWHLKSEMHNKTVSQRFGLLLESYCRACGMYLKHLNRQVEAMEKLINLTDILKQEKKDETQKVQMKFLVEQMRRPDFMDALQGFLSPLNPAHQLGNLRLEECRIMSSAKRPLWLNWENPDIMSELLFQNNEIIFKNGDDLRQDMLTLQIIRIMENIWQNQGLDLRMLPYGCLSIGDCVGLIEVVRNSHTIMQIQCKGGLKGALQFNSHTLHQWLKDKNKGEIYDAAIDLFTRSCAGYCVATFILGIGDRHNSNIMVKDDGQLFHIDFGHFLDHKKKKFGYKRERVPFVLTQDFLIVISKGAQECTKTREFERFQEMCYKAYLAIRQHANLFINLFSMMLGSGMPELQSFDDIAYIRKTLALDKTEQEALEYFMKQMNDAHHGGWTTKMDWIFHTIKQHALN
T1 sequence (P42338 whole entry, canonical isoform): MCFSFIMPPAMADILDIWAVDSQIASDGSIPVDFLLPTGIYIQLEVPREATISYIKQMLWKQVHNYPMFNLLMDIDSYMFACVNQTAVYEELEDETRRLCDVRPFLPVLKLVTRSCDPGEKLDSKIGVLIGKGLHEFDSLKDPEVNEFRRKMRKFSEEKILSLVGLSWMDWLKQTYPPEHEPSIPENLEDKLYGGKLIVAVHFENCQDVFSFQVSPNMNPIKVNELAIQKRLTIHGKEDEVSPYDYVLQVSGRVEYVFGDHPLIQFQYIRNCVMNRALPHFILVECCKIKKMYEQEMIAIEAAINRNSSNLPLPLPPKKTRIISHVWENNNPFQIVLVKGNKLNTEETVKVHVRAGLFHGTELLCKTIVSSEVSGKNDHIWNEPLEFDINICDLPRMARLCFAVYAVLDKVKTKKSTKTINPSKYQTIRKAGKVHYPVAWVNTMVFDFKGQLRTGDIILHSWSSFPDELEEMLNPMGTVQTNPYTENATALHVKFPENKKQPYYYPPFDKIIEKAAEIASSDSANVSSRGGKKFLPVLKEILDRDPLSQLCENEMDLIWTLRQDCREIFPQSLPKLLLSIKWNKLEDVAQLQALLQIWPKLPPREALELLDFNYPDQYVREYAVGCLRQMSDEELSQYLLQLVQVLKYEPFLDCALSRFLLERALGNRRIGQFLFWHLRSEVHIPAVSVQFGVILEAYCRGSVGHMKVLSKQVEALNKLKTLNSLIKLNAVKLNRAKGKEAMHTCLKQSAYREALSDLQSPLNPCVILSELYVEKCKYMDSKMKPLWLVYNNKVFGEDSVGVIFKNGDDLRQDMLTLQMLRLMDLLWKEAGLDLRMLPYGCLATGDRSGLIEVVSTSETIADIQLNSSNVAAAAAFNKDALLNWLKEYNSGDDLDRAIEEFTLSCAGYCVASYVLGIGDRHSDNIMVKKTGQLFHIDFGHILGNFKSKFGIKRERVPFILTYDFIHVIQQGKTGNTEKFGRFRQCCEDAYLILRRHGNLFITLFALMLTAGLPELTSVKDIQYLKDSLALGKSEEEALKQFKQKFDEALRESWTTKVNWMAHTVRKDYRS
Phosphatidylinositol 4,5-bisphosphate 3-kinase catalytic subunit gamma isoform, sequence (P48736 whole entry, canonical isoform): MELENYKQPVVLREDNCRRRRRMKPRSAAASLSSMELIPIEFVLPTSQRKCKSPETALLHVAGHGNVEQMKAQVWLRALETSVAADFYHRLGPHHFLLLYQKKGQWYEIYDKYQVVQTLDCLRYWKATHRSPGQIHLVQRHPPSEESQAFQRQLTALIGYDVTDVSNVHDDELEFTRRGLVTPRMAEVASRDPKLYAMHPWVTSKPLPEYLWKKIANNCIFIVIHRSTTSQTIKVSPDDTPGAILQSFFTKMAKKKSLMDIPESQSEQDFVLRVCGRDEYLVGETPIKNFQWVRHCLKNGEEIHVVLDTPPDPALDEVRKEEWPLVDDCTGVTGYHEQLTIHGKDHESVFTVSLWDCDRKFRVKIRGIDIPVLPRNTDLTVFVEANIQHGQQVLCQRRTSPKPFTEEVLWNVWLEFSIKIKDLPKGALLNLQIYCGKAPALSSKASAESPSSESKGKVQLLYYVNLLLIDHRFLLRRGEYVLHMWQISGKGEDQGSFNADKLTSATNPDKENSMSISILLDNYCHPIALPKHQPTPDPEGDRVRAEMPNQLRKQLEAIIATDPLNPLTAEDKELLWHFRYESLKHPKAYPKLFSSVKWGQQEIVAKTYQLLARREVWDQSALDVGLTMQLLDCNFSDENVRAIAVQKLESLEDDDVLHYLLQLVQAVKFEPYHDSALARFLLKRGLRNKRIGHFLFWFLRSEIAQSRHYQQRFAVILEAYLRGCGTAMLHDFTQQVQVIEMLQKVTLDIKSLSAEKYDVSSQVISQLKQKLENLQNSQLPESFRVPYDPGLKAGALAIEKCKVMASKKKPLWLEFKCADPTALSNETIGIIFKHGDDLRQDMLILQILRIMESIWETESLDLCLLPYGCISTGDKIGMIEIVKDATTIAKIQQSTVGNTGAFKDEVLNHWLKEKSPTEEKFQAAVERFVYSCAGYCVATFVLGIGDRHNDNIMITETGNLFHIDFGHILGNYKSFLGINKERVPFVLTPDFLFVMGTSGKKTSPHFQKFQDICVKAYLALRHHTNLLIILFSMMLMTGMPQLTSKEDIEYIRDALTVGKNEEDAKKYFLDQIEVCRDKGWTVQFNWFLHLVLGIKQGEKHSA

hepatocyte CLint [1] [µL/min/1e6 cells]	logD [2]	solubility [3] [µM]	IC50 [4] [nM]	Papp A→B [5] [×10⁻⁶ cm/s]	Structure (SMILES)	also measured
6	2.7	316 (≈ 158 µg/mL)	25		C[C@@H](Nc1cc(F)cc(F)c1)c1cc(C(=O)N2CCOCC2)cn2c(=O)cc(N3CCOCC3)nc12	
19	3.5		11		CC(Nc1cc(F)cc(Cl)c1)c1cc(C(=O)N(C)C)cn2c(=O)cc(N3CCOCC3)nc12 (single isomer, unassigned; (-))	
10	2.1	930 (≈ 453 µg/mL)	8		CC(Nc1cc(F)cc(F)c1)c1cc(C(=O)N(C)CCO)cn2c(=O)cc(N3CCOCC3)nc12 (racemic)	
6	2.6	> 1500	29	9	C[C@@H](Nc1cc(F)cc(F)c1)c1cc(C(=O)N2CCN(C)CC2)cn2c(=O)cc(N3CCOCC3)nc12	
			81		Cc1cccc(NC(C)c2cc(C)cn3c(=O)cc(N4CCOCC4)nc23)c1 (racemic)	
			190		Cc1cc(C(C)Nc2ccc(F)cc2)c2nc(N3CCOCC3)cc(=O)n2c1 (racemic)	
	1.7		8	0.2	CC(Nc1ccccc1)c1cc(C(=O)NCCN(C)C)cn2c(=O)cc(N3CCOCC3)nc12 (single isomer, unassigned; (-))	IC50 [6]: 85 nM; IC50 [7]: 370 nM; IC50 [8]: 6900 nM; IC50 [9]: 8 nM; IC50 [10]: 2200 nM
15	2.9	46 (≈ 21.9 µg/mL)	25		CC(Nc1cc(F)cc(F)c1F)c1cc(C(=O)N(C)C)cn2c(=O)cc(N3CCOCC3)nc12 (single isomer, unassigned; (-))	
45		23 (≈ 10.1 µg/mL)	39	39	CC(Nc1cccc(F)c1)c1cc(C(=O)N(C)C)cn2c(=O)cc(N3CCOCC3)nc12 (racemic)	
			75		CC(Nc1ccc(Cl)cc1)c1cc(C(=O)NCCN(C)C)cn2c(=O)cc(N3CCOCC3)nc12 (racemic)	
			74		CC(Nc1cccc(C(F)(F)F)c1)c1cc(C(=O)NCCN(C)C)cn2c(=O)cc(N3CCOCC3)nc12 (racemic)	
	1.9		23	0.8	CC(Nc1ccccc1F)c1cc(C(=O)NCCN(C)C)cn2c(=O)cc(N3CCOCC3)nc12 (racemic)	
			10		CC(Nc1cccc(Cl)c1)c1cc(C(=O)NCCN(C)C)cn2c(=O)cc(N3CCOCC3)nc12 (racemic)	
			9		Cc1cc(C(C)Nc2cc(F)cc(F)c2)c2nc(N3CCOCC3)cc(=O)n2c1 (stereo unspecified)	
	2.7		4	0.9	CC(Nc1cccc(Cl)c1F)c1cc(C(=O)NCCN(C)C)cn2c(=O)cc(N3CCOCC3)nc12 (single isomer, unassigned; (-))	Ratio [11]: 83; IC50 [6]: 51 nM; fraction unbound [12]: 0.016; IC50 [7]: 92 nM; concentration at 4 h [13]: 12 µM; bioavailability [14]: 39%; IC50 [8]: 670 nM; fraction unbound [15]: 0.033; Ratio IC50 (Homo sapiens [16]): 240; IC50 [9]: 7 nM; Ratio [17]: 48; inhibition in vivo at 50 mg/kg (Mus musculus [18]): 26%; inhibition in vivo at 50 mg/kg (Mus musculus [19]): 40%; IC50 [10]: 970 nM; clearance [20]: 10 mL/min/kg; concentration at 0.5 h [21]: 21 µM
	2		2	0.3	CC(Nc1cccc(F)c1)c1cc(C(=O)NCCN(C)C)cn2c(=O)cc(N3CCOCC3)nc12 (racemic)	
	2.4		156		CC(Nc1ccccc1)c1cc(C(=O)N(C)C)cn2c(=O)cc(N3CCOCC3)nc12 (single isomer, unassigned; (+))	IC50 [6]: 110 nM; Ratio IC50 (Homo sapiens [22]): 550; IC50 [7]: 560 nM; IC50 [8]: 6000 nM; Ratio IC50 (Homo sapiens [23]): 50; Ratio IC50 (Homo sapiens [16]): 60; IC50 [9]: 11 nM; IC50 [10]: 9600 nM
9	2.7	28 (≈ 12.8 µg/mL)	73		CC(Nc1cccc(F)c1F)c1cc(C(=O)N(C)C)cn2c(=O)cc(N3CCOCC3)nc12 (racemic)	
			17		Cc1cc(C(C)Nc2cccc(Cl)c2)c2nc(N3CCOCC3)cc(=O)n2c1 (stereo unspecified)	
13		10 (≈ 4.75 µg/mL)	11		CC(Nc1cc(F)c(F)c(F)c1)c1cc(C(=O)N(C)C)cn2c(=O)cc(N3CCOCC3)nc12 (single isomer, unassigned; (-))	
			7		CC(Nc1ccccc1Cl)c1cc(C(=O)NCCN(C)C)cn2c(=O)cc(N3CCOCC3)nc12 (racemic)	
			530		Cc1ccc(NC(C)c2cc(C(=O)NCCN(C)C)cn3c(=O)cc(N4CCOCC4)nc23)cc1 (racemic)	
	1.8		12	0.2	CC(Nc1ccc(F)cc1)c1cc(C(=O)NCCN(C)C)cn2c(=O)cc(N3CCOCC3)nc12 (racemic)	
